# Most compounds without a hit are left out; they make up all but 3.2% or so of the library.
# S100A4 inh HTS: blocks human S100A4 binding to myosin IIA peptide. AID 652163. S100A4/TAMRA-MyoIIA peptide fluorescence polarization. actives 0.14% (n = 360,000). inhibition, % at 10.7 µM. P26447;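 active = mean inhibition of at least 70% across replicates, with every replicate also reaching that level; inconclusive = mean inhibition reaches 70% but some replicates fall short; inactive = mean inhibition below 70%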
# Target sequence (P26447 whole entry, looked up): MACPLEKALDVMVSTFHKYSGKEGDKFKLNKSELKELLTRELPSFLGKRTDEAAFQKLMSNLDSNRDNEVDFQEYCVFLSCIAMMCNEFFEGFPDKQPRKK
#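 Material: human S100A4 monomer with TAMRA-labelled myosin IIA peptide; buffer or medium: HEPES pH 7.2 with CaCl2, KCl, NaCl, DTT, Triton; compound dosing: one concentration per compound; schedule: 5 min incubation before reading; benchmarks: neutral control DMSO, positive control TFP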
# Cneo AK release: Cryptococcus neoformans lysis via adenylate kinase release. C. neoformans lysis, adenylate kinase release luminescence, 4 h; normalised: neutral wells 0, clomiphene wells 100. lysis activity, % at 15 µM. actives 0.2% (n = 360,000);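 active = mean lysis activity across replicates of at least 80%, whatever share of replicates individually reach that level; inactive = mean lysis activity below 80%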
#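 Assay system: C. neoformans cells. Amount: yeast cell density of 5 × 10^6 cells/mL. Technique: AK luminescence. Buffer or medium: YPD. Times: static 4 h at 37 °C with compound, 1 h detection. Dosing: single-point compound dose. Read-out: lysis from increased AK signal.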
# PfHsp90 set2: inhibits growth of yeast expressing Plasmodium falciparum Hsp90. S. cerevisiae expressing PfHsp90, BacTiter-Glo ATP, 48 h; yeast lacking PDR1 and PDR3 efflux regulators. inhibition, % at 9.4 µM. actives 0.32% (n = 310,000). AID 504621;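 active = every replicate shows inhibition above about 80%, whatever the replicate mean, limit read from the data; inconclusive = mean inhibition reaches the set limit but some replicate falls short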;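 note: 0% = DMSO neutral controls and 100% = 20 µM radicicol positive controls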
# DENV2 CPE rescue: inhibitors of DENV2 cytopathic effect | DENV2-infected cells, cytopathic effect rescue, plate reader | CPE inhibition, % at 9.99 µM | actives 1.7% (n = 350,000); in the data active = CPE inhibition above about 20%, passing the limit was not always enough; inconclusive = no clear call, values can overlap the other calls; tested in BHK-21 cells;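 note: 0% = median of neutral control wells and 100% = median of positive control wells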
# AF4-AF9 inh: blocks AF4 peptide binding to human AF9; AlphaScreen, biotin-AF4 peptide binding to FLAG-AF9; actives 0.47% (n = 350,000); P42568; inhibition, % at 10 µM;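 active = every replicate reaching a set inhibition limit, whatever the replicate mean, cut at about 25% in these data; inconclusive = mean inhibition reaches that limit but some replicates miss it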;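 note: 0% = plate neutral control median and 100% = total signal loss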
# Target sequence (P42568 whole entry, looked up): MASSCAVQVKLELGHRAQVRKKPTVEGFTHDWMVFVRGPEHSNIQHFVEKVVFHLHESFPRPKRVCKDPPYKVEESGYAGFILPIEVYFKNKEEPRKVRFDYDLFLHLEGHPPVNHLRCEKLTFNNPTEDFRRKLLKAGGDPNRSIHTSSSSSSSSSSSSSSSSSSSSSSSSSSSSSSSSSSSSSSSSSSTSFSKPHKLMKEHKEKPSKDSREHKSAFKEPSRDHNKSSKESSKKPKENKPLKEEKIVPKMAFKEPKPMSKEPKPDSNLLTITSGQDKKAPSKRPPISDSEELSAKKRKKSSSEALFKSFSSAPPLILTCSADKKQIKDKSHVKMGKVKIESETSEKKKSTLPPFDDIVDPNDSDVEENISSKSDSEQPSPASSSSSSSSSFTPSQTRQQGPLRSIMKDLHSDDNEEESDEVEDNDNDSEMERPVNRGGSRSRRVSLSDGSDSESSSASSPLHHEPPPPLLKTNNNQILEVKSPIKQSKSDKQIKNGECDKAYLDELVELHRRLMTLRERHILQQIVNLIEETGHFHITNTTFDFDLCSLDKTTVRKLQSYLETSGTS
# rRNA inh HTS: inhibitors of bacterial rRNA selective over humanized ribosomes | GFP signal change (wild-type ribosome), % (no concentration beside the values) | actives 1.6% (n = 350,000) | E. coli WT GFP vs humanized-ribosome RFP mutants, fluorescence, 24 h; active compounds read low; DMSO median 0, no signal -100;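 active = significant combined selectivity score with lowered wild-type GFP, culture density cut under 30%, mutant RFP and density less affected; inactive = any of these conditions unmet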
# AID977621: growth inhibition of wild-type GFP E. coli, dose response, H69 mutant RFP, cherry-pick; shares compounds with rRNA inh HTS; E. coli wild-type GFP strain growth, fluorescence, 24 h; activity change, negative = inhibition at 50 µM; 1,900 tested, under 10 active; AID 977621;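 active = Wild-type ribosome reporter drop at least double the humanized mutant ribosome reporter drop, growth loss under a set limit; inconclusive = no clear call, values can overlap the other calls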;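 note: wild-type GFP and H69 mutant RFP strains grown together 50/50 in each well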
# AID977628: growth of wild-type and h24-humanized E. coli strains – h24 mutant RFP vs wild-type GFP, cherry-pick, dose response; activity change, negative = inhibition at 50 µM; AID 977628; E. coli WT GFP strain growth, fluorescence, 24 h; 1,900 tested, under 10 active; shares compounds with rRNA inh HTS;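 active = compound lowering the normal-ribosome reporter at least twice as much as the humanized-ribosome reporter, growth loss under a set limit; inconclusive = no clear call, values can overlap the other calls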;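 note: wild-type GFP and h24 humanized RFP strains co-cultured 1 to 1 per well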
# Starred values were filed as active, the others as inactive; ? = inconclusive; nt = no result given.
SMILES,S100A4 inh HTS,Cneo AK release,PfHsp90 set2,DENV2 CPE rescue,AF4-AF9 inh,rRNA inh HTS,AID977621,AID977628
O=C(C[C@@H]1CC[C@@H](NC(=O)Nc2ccc3c(c2)OCO3)[C@@H](CO)O1)NCc1ccccc1,-5,-4,nt,-7,0,1,nt,nt
Cc1cc(NC(=O)CCCn2cc([N+](=O)[O-])cn2)n(Cc2ccc(F)cc2)n1,-1,nt,-18,?,2,-23*,0.39,?
CSCCC1NC(=O)N(C(C)C(=O)Nc2cc(Cl)cc(Cl)c2)C1=O (stereo not drawn),-5,3,nt,15,5,-21*,-19,-9.7
Cc1ccc(C(=O)Nc2ccc(C)c(S(=O)(=O)Nc3ccccc3Cl)c2)s1,25,1,-88,-6,8,-32*,-12,?
COc1ccc(CC(=O)NC(C)c2ccc3ccccc3c2)cc1 (stereo not drawn),-9,2,-15,8,-2,-23*,nt,?
O=C(NC1CCCC1)c1ccc([N+](=O)[O-])s1,3,nt,8,-4,0,-20*,-17,-3.9
O=[N+]([O-])c1cccc(-c2nc3ccc([N+](=O)[O-])cc3[nH]2)c1,4,nt,2,3,3,9,nt,nt
CC(CCc1ccccc1)NC(=O)CNC(=O)COc1ccccc1 (stereo not drawn),-2,nt,nt,1,0,-14*,-15,nt
C[C@@H]1CN([C@H](C)CO)S(=O)(=O)c2ccc(C#Cc3ccncc3)cc2O[C@@H]1CN(C)CC1CC1,8,-1,nt,13,2,-1,nt,nt
COc1cc[n+]([O-])cc1[N+](=O)[O-],-6,0,nt,9,3,1.2*,-14,-6.7
Cc1ccccc1NCc1ccc([N+](=O)[O-])s1,-1,3,-5,-11,8,-34*,nt,-6.7
Cc1ccccc1CSc1nnc(-c2ccncc2)o1,-1,1,13,5,1,-19*,nt,?
CC(=O)c1ccc(NC(=O)c2ccc(C)c(S(=O)(=O)N3CCOCC3)c2)cc1,1,4,-22,-8,-2,12,nt,nt
C[C@@H](NC(=O)C[C@H]1CC[C@@H]2[C@H](COC[C@H](O)CN2C)O1)c1ccccc1,2,-3,nt,-4,-2,-4,nt,nt
CCCC#Cc1ccc2c(c1)O[C@H](CN(C)CCC)[C@@H](C)CN([C@H](C)CO)S2(=O)=O,-1,5,nt,-7,0,0,nt,nt
CCn1nc(C)cc1C(=O)N1CCCC(C(=O)c2ccc3ccccc3c2)C1 (stereo not drawn),-4,nt,-19,0,2,-20*,-4.3,nt
CC(=O)Nc1cccc(OCCCOc2cccc([N+](=O)[O-])c2)c1,1,nt,50,5,3,-5.5*,-11,-8.9
CCCNC(=O)N(C)C[C@H]1Oc2ncc(C#CC3(O)CCCC3)cc2C(=O)N([C@H](C)CO)C[C@H]1C,23,-4,nt,-6,-2,2,nt,nt
C[C@@H]1CN([C@@H](C)CO)C(=O)c2cc(NS(=O)(=O)c3ccc(Cl)cc3)ccc2O[C@@H](C)CCCCO[C@@H]1CN(C)C(=O)Nc1ccc2c(c1)OCO2,3,6,nt,-3,-9,-1,nt,nt
C[C@@H]1CN([C@H](C)CO)C(=O)c2cc(NC(=O)CCCCCC(=O)Nc3ccccc3N)ccc2O[C@H]1CN(C)S(=O)(=O)c1cccs1,1,nt,nt,5,-3,-4,nt,nt
Cc1ccccc1-n1c([C@@H]2C[C@H]2c2ccccc2)n[nH]c1=S,-1,-1,7,1,nt,-28*,-18,-4.5
CSc1nnnn1-c1ccc(Cl)cc1,-4,nt,-6,5,-1,-32*,-18,-18
COc1ccc(-c2nnc(COc3ccc(Br)cc3C)o2)cc1,-4,3,nt,1,-1,-19*,?,?
CCOC(=O)C1=CC[C@@H](c2ccc(OC)cc2)N(S(=O)(=O)c2ccc(C)cc2)[C@H]1CC,-13,-3,nt,13,1,7,nt,nt
Cc1noc(C)c1NC(=O)N(C)C[C@H]1Oc2c(NC(=O)Nc3cccc4ccccc34)cccc2C(=O)N([C@H](C)CO)C[C@H]1C,-4,2,nt,-2,1,3,nt,nt
SMILES,S100A4 inh HTS,Cneo AK release,PfHsp90 set2,DENV2 CPE rescue,AF4-AF9 inh,rRNA inh HTS,AID977621,AID977628
CC1Sc2ccc(S(=O)(=O)NCc3ccccc3)cc2NC1=O (stereo not drawn),-1,1,-7,-3,0,-21*,-14,nt
O=C(N/N=C/c1ccc(F)cc1)c1ccc(-n2cnnn2)cc1,-10,-2,7,5,-2,9,nt,nt
CCC(=O)Nc1ccc2c(c1)OC[C@@H](C)N(Cc1cncnc1)C[C@H](C)[C@H](OC)CN(C)C2=O,-35,4,nt,1,-2,0,nt,nt
Cc1cccc(N2CCN(C(=O)CCC(=O)N3CC(C)Oc4ccccc43)CC2)c1C (stereo not drawn),1,1,-2,13,-13,-2,nt,nt
CC(C)Oc1ccc(C(CC(=O)O)NC(=O)C(Sc2ccccc2)c2ccccc2)cc1 (stereo not drawn),7,-2,13,2,-2,-27*,-16,nt
Cc1nc(SCC(=O)Nc2ccc3c(c2)OCCO3)nc(C)c1C,-10,2,27,4,-9,-18*,-16,nt
COc1cccc(NC(=O)COC(=O)Cc2ccc(Br)cc2)c1,-4,nt,8,-7,-2,-15*,?,-7.4
C[C@]12C(=O)N(c3ccc(F)cc3)C(=O)N1[C@@H]1c3ccccc3OC[C@@H]1[C@H]2c1ccccc1,-3,-1,-9,-15,3,-25*,0.48,-15
CC(C)Oc1ccc(C(=O)Nc2cccc3cccnc23)cc1,-13,-2,16,nt,-2,-22*,-14,-1.1
CC(C)c1cn(CC[C@H]2CC[C@H](NS(=O)(=O)c3ccccc3)[C@H](CO)O2)nn1,-14,4,nt,-1,-2,-1,nt,nt
COc1ccc(Cl)cc1NC(=O)C1Cc2ccccc2CN1S(C)(=O)=O (stereo not drawn),-35,1,10,9,0,-20*,nt,-19
